Reference: ChEMBL document CHEMBL1153836, “Effects of human immunodeficiency virus protease inhibitors on the intestinal absorption of tenofovir disoproxil fumarate in vitro” (Antimicrob Agents Chemother, 2007)
Activity calls are given as the source filed them. The rule behind the calls is not given here.

Experiments:
Homo sapiens [1] = experiment: Effect on tenofovir disoproxil fumarate metabolism in ritonavir booster drug treated healthy human assessed as change in plasma AUC of tenofovir at 1000 mg, po, BID co-administered with 300 mg once daily dose of tenofovir disoproxil fumarate; type: ADME, organism-based; settings: in vivo
[2] = biological target: ATP-dependent translocase ABCB1 (Homo sapiens, UniProt P08183); experiment: Inhibition of human MDR1-dependent accumulation of calcein-AM expressed in MDCK2 cells; type: cell-based, MDCK-II; settings: for Activity: human, mdck-ii
Chain of ATP-dependent translocase ABCB1 (P08183 whole entry): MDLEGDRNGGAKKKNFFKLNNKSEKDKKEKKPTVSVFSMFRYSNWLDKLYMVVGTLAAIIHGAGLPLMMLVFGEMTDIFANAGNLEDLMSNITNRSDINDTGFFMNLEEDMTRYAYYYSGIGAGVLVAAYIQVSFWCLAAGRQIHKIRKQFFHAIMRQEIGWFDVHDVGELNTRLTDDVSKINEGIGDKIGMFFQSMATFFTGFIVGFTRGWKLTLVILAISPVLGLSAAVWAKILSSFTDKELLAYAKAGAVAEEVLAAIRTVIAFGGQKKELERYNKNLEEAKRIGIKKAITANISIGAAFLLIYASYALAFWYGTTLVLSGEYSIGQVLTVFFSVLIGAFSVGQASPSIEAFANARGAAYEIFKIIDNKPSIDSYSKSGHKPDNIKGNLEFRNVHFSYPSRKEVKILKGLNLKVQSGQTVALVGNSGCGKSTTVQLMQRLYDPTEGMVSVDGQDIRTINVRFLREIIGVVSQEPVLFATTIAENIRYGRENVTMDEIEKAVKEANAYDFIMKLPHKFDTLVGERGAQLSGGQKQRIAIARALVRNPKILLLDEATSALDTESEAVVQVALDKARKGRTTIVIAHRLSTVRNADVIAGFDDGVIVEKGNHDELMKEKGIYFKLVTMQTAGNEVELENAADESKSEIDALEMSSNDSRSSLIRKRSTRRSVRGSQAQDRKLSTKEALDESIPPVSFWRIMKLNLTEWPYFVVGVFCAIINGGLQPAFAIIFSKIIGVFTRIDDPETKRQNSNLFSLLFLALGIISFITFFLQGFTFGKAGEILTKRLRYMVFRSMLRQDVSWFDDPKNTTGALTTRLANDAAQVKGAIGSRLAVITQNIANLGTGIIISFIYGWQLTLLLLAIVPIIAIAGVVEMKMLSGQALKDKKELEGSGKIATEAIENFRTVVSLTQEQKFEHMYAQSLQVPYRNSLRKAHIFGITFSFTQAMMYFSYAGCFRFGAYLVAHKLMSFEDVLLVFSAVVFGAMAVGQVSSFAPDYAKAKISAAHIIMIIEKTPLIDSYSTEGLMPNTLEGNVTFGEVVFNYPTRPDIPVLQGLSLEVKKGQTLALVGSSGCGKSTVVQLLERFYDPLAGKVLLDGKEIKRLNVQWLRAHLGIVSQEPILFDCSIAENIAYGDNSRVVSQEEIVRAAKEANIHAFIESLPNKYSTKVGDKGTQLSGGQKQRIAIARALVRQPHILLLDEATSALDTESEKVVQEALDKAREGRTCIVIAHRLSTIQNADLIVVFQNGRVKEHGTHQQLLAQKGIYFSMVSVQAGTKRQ
Method in brief: (§1)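 Parental and MDR1-transfected MDCKII cells received calcein-AM together with PI (seven twofold dilutions from 50 µM, no serum proteins). Intracellular calcein fluorescence was read in a 96-well format. Percent increase in fluorescence was fitted to a hyperbolic curve for IC50. Duplicates; 3–10 independent assays.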

Homo sapiens [3] = experiment: Effect on tenofovir disoproxil fumarate metabolism in ritonavir booster drug treated healthy human assessed as change in plasma Cmin of tenofovir at 1000 mg, po, BID co-administered with 300 mg once daily dose of tenofovir disoproxil fumarate; type: ADME, organism-based; settings: in vivo
Homo sapiens [4] = species: Homo sapiens; experiment: Inhibition of esterase mediated-hydrolysis of tenofovir disoproxil fumarate in human intestinal sub cellular fraction S9 at 2 uM after 30 mins
Method in brief: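 Reactions were stopped at 30 and 60 min with 67% acetonitrile, and TDF was measured by LC/MS/MS. Degradation rate came from a single-exponential fit, expressed as percent inhibition versus DMSO. Duplicates; three to six independent experiments.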

Homo sapiens [5] = experiment: Effect on tenofovir disoproxil fumarate metabolism in ritonavir booster drug treated healthy human assessed as change in plasma Cmax of tenofovir at 1000 mg, po, BID co-administered with 300 mg once daily dose of tenofovir disoproxil fumarate; type: ADME, organism-based; settings: in vivo
Caco-2 [6] = experiment: Increase in P-glycoprotein-mediated tenofovir disoproxil fumarate permeation from apical to basolateral side of human Caco-2 cells at 20 uM; type: cell-based
Method in brief: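 Caco-2 monolayers were preincubated 30 min with 20 µM PI in transport buffer, then given fresh buffer with inhibitor plus TDF on the apical side. […] Duplicates; mean ± SD of three independent experiments.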

[7] = biological target: T1, MDR1 (ABCB1, P-glycoprotein) (Homo sapiens, UniProt P08183); experiment: Inhibition of human MDR1-dependent accumulation of calcein-AM expressed in MDCK2 cells at 50 uM; type: cell-based, MDCK-II; set-up: activity at 50 µM: scale not given: the % may be the effect or the level left; settings: MDCK2 cells expressing human MDR1, probe calcein-AM; method in brief: as §1
T1 sequence (P08183 whole entry): as above

Homo sapiens [8] = experiment: Effect on tenofovir disoproxil fumarate metabolism in ritonavir booster drug treated healthy human assessed as change in plasma AUC of tenofovir at 300 mg, po, BID co-administered with 300 mg once daily dose of tenofovir disoproxil fumarate; type: ADME, organism-based; settings: in vivo
Homo sapiens [9] = experiment: Effect on tenofovir disoproxil fumarate metabolism in ritonavir booster drug treated healthy human assessed as change in plasma Cmax of tenofovir at 300 mg, po, BID co-administered with 300 mg once daily dose of tenofovir disoproxil fumarate; type: ADME, organism-based; settings: in vivo
Homo sapiens [10] = experiment: Effect on tenofovir disoproxil fumarate metabolism in ritonavir booster drug treated healthy human assessed as change in plasma Cmin of tenofovir at 300 mg, po, BID co-administered with 300 mg once daily dose of tenofovir disoproxil fumarate; type: ADME, organism-based; settings: in vivo
Homo sapiens [11] = experiment: Effect on tenofovir disoproxil fumarate metabolism in ritonavir booster drug treated healthy human assessed as change in plasma Cmax of tenofovir at 500 mg, po, BID co-administered with 300 mg once daily dose of tenofovir disoproxil fumarate; type: ADME, organism-based; settings: in vivo
Homo sapiens [12] = experiment: Effect on tenofovir disoproxil fumarate metabolism in ritonavir booster drug treated healthy human assessed as change in plasma Cmax of tenofovir at 750 mg, po, BID co-administered with 300 mg once daily dose of tenofovir disoproxil fumarate; type: ADME, organism-based; settings: in vivo
Homo sapiens [13] = experiment: Effect on tenofovir disoproxil fumarate metabolism in ritonavir booster drug treated healthy human assessed as change in plasma Cmax of tenofovir at 800 mg, po, TID co-administered with 300 mg once daily dose of tenofovir disoproxil fumarate; type: ADME, organism-based; settings: in vivo
[14] = biological target: T1, MDR1 (ABCB1, P-glycoprotein); experiment: Inhibition of human MDR1-dependent accumulation of calcein-AM expressed in MDCK2 cells at 20 uM; type: cell-based, MDCK-II; settings: MDCK2 cells expressing human MDR1, probe calcein-AM
Homo sapiens [15] = experiment: Effect on tenofovir disoproxil fumarate metabolism in ritonavir booster drug treated healthy human assessed as change in plasma Cmin of tenofovir at 1250 mg, po, BID co-administered with 300 mg once daily dose of tenofovir disoproxil fumarate; type: ADME, organism-based; settings: in vivo
Homo sapiens [16] = experiment: Effect on tenofovir disoproxil fumarate metabolism in ritonavir booster drug treated healthy human assessed as change in plasma Cmin of tenofovir at 300 mg, po, QD co-administered with 300 mg once daily dose of tenofovir disoproxil fumarate; type: ADME, organism-based; settings: in vivo
Homo sapiens [17] = experiment: Effect on tenofovir disoproxil fumarate metabolism in ritonavir booster drug treated healthy human assessed as change in plasma Cmax of tenofovir at 300 mg, po, QD co-administered with 300 mg once daily dose of tenofovir disoproxil fumarate; type: ADME, organism-based; settings: in vivo
Homo sapiens [18] = experiment: Effect on tenofovir disoproxil fumarate metabolism in ritonavir booster drug treated healthy human assessed as change in plasma AUC of tenofovir at 300 mg, po, QD co-administered with 300 mg once daily dose of tenofovir disoproxil fumarate; type: ADME, organism-based; settings: in vivo
Homo sapiens [19] = experiment: Effect on tenofovir disoproxil fumarate metabolism in ritonavir booster drug treated healthy human assessed as change in plasma Cmin of tenofovir at 1400 mg, po, BID co-administered with 300 mg once daily dose of tenofovir disoproxil fumarate; type: ADME, organism-based; settings: in vivo
Homo sapiens [20] = experiment: Effect on tenofovir disoproxil fumarate metabolism in ritonavir booster drug treated healthy human assessed as change in plasma Cmax of tenofovir at 1400 mg, po, BID co-administered with 300 mg once daily dose of tenofovir disoproxil fumarate; type: ADME, organism-based; settings: in vivo
Homo sapiens [21] = experiment: Effect on tenofovir disoproxil fumarate metabolism in ritonavir booster drug treated healthy human assessed as change in plasma Cmax of tenofovir at 700 mg, po, BID co-administered with 300 mg once daily dose of tenofovir disoproxil fumarate; type: ADME, organism-based; settings: in vivo
Homo sapiens [22] = experiment: Effect on tenofovir disoproxil fumarate metabolism in ritonavir booster drug treated healthy human assessed as change in plasma AUC of tenofovir at 1400 mg, po, BID co-administered with 300 mg once daily dose of tenofovir disoproxil fumarate; type: ADME, organism-based; settings: in vivo
Caco-2 [23] = experiment: Increase in P-glycoprotein-mediated forward permeation of tenofovir disoproxil fumarate in human Caco-2 cells at 2 uM; type: cell-based
Homo sapiens [24] = experiment: Effect on tenofovir disoproxil fumarate metabolism in ritonavir booster drug treated HIV infected patient assessed as change in plasma AUC of tenofovir at 400 mg, po, BID co-administered with 300 mg once daily dose of tenofovir disoproxil fumarate; type: ADME, organism-based; settings: in vivo
Homo sapiens [25] = experiment: Effect on tenofovir disoproxil fumarate metabolism in HIV infected patient assessed as change in plasma Cmin of tenofovir at 400 mg, po, BID co-administered with 300 mg once daily dose of tenofovir disoproxil fumarate; type: ADME, organism-based; settings: in vivo
Homo sapiens [26] = experiment: Effect on tenofovir disoproxil fumarate metabolism in HIV infected patient assessed as change in plasma Cmax of tenofovir at 400 mg, po, BID co-administered with 300 mg once daily dose of tenofovir disoproxil fumarate; type: ADME, organism-based; settings: in vivo
Homo sapiens [27] = species: Homo sapiens; experiment: Inhibition of esterase mediated-hydrolysis of tenofovir disoproxil fumarate in human intestinal sub cellular fraction S9 assessed as rate of tenofovir disoproxil fumarate degradation at 10 uM after 30 mins
Method in brief: (§2)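 Human intestinal S9 at 1 mg/ml protein; TDF 2 µM incubated with or without inhibitor (10, 50 or 100 µM) at 37°C in duplicate. Reactions were stopped at 30 and 60 min with 67% acetonitrile, protein removed by centrifugation, and TDF measured by LC/MS/MS. The degradation rate came from a single-exponential-decay fit.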

Caco-2 [28] = experiment: Increase in P-glycoprotein-mediated forward permeation of tenofovir disoproxil fumarate in human Caco-2 cells at 10 uM; type: cell-based
Caco-2 [29] = experiment: Ratio of permeability from basolateral to apical side over apical to basolateral side in human Caco-2 cells at 1 uM; type: ADME, cell-based; settings: caco-2, 1 µM
Method in brief: (§3)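 Confluent Caco-2 monolayers dosed with TDF (1–1,000 µM) on the apical or basolateral side at 37°C, 5% CO2. […] Efflux ratio = B-to-A Papp / A-to-B Papp. Two independent experiments in duplicate.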

Homo sapiens [30] = species: Homo sapiens; experiment: Inhibition of esterase mediated-hydrolysis of tenofovir disoproxil fumarate in human intestinal sub cellular fraction S9 assessed as rate of tenofovir disoproxil fumarate degradation at 100 uM after 30 mins; method in brief: as §2
Caco-2 [31] = experiment: Ratio of permeability from basolateral to apical side over apical to basolateral side in human Caco-2 cells at 1000 uM; type: ADME, cell-based; settings: caco-2, 1000 µM; method in brief: as §3
Homo sapiens [32] = species: Homo sapiens; experiment: Inhibition of esterase mediated-hydrolysis of tenofovir disoproxil fumarate in human intestinal sub cellular fraction S9 assessed as rate of tenofovir disoproxil fumarate degradation at 50 uM after 30 mins; method in brief: as §2

CC(C)(C)NC(=O)[C@@H]1C[C@@H]2CCCC[C@@H]2CN1C[C@@H](O)[C@H](Cc1ccccc1)NC(=O)[C@H](CC(N)=O)NC(=O)c1ccc2ccccc2n1
Activity (Homo sapiens [1]): 14%
Activity [2]: Dose-dependent effect
Activity (Homo sapiens [3]): 23%
Activity (Homo sapiens [4]): Active
Activity (Homo sapiens [5]): 15%
Activity (Caco-2 [6]): Active

CC(C)CN(C[C@@H](O)[C@H](Cc1ccccc1)NC(=O)O[C@H]1CCOC1)S(=O)(=O)c1ccc(N)cc1
Activity (Homo sapiens [4]): Active
inhibition at 50 µM [7]: ≤ 25%

CC(C)CN(C[C@@H](O)[C@H](Cc1ccccc1)NC(=O)O[C@H]1CO[C@H]2OCC[C@H]21)S(=O)(=O)c1ccc(N)cc1
Activity (Homo sapiens [8]): 22%
Activity (Homo sapiens [9]): 24%
IC50 [2]: > 100 µM
inhibition (Homo sapiens [4]): < 40%
Activity (Homo sapiens [10]): 37%
activity at 50 µM ([7]; read-out: Activity): 15%

CCC[C@@]1(CCc2ccccc2)CC(O)=C([C@H](CC)c2cccc(NS(=O)(=O)c3ccc(C(F)(F)F)cn3)c2)C(=O)O1
Activity (Homo sapiens [11]): -23%
Activity (Homo sapiens [12]): -38%

CC(C)(C)NC(=O)[C@@H]1CN(Cc2cccnc2)CCN1C[C@@H](O)C[C@@H](Cc1ccccc1)C(=O)N[C@H]1c2ccccc2C[C@H]1O.O
Activity (Homo sapiens [13]): 14%
inhibition (Homo sapiens [4]): < 40%
inhibition at 50 µM [7]: ≤ 25%

Cc1c(O)cccc1C(=O)N[C@@H](CSc1ccccc1)[C@H](O)CN1C[C@H]2CCCC[C@H]2C[C@H]1C(=O)NC(C)(C)C
inhibition at 20 µM [14]: 50%
Activity [2]: Dose-dependent effect
Activity (Homo sapiens [4]): Active
Activity (Homo sapiens [15]): 9%

CC(C)c1nc(CN(C)C(=O)N[C@H](C(=O)N[C@@H](Cc2ccccc2)C[C@H](O)[C@H](Cc2ccccc2)NC(=O)OCc2cncs2)C(C)C)cs1
Activity (Homo sapiens [4]): Active
Activity (Caco-2 [6]): Active

COC(=O)N[C@H](C(=O)N[C@@H](Cc1ccccc1)[C@@H](O)CN(Cc1ccc(-c2ccccn2)cc1)NC(=O)[C@@H](NC(=O)OC)C(C)(C)C)C(C)(C)C [ATAZANAVIR]
IC50 [2]: 67.8 µM
Activity [2]: Dose-dependent effect
Activity (Homo sapiens [4]): Active
Activity (Homo sapiens [16]): 29%
Activity (Homo sapiens [17]): 34%
Activity (Homo sapiens [18]): 37%
Activity (Caco-2 [6]): Active

Cc1nc(COc2ccc(C[C@H](NC(=O)O[C@H]3CO[C@H]4OCC[C@H]43)[C@H](O)CN(CC(C)C)S(=O)(=O)c3ccc4c(c3)OCO4)cc2)cs1 [BRECANAVIR]
Activity (Homo sapiens [8]): 32%
Activity (Homo sapiens [9]): 24%
inhibition at 20 µM [14]: 50%
IC50 [2]: 24.1 µM
Activity [2]: Dose-dependent effect
inhibition (Homo sapiens [4]): Active

CC(C)CN(C[C@@H](OP(=O)(O)O)[C@H](Cc1ccccc1)NC(=O)O[C@H]1CCOC1)S(=O)(=O)c1ccc(N)cc1 [FOSAMPRENAVIR]
Activity (Homo sapiens [19]): -12%
Activity (Homo sapiens [20]): -25%
Activity (Homo sapiens [21]): -18%
Activity (Homo sapiens [22]): -15%

Cc1cccc(C)c1OCC(=O)N[C@@H](Cc1ccccc1)[C@@H](O)C[C@H](Cc1ccccc1)NC(=O)[C@H](C(C)C)N1CCCNC1=O [LOPINAVIR]
Activity (Caco-2 [23]): 100%
inhibition at 20 µM [14]: 50%
Activity [2]: Dose-dependent effect
Activity (Homo sapiens [24]): 32%
Activity (Homo sapiens [4]): Active
Activity (Homo sapiens [25]): 51%
Activity (Homo sapiens [26]): 15%
Activity (Caco-2 [6]): Active

CC(C)OC(=O)OCOP(=O)(CO[C@H](C)Cn1cnc2c(N)ncnc21)OCOC(=O)OC(C)C.O=C(O)/C=C/C(=O)O [TENOFOVIR DISOPROXIL FUMARATE]
fold change (FC) (Caco-2 [23]): 2.5
Activity (Homo sapiens [27]): 0.021 min⁻¹
fold change (FC) (Caco-2 [28]): 1.4
Ratio (Caco-2 [29]): 25
Activity (Homo sapiens [30]): 0.012 min⁻¹
Ratio (Caco-2 [31]): 2.6
Activity (Homo sapiens [32]): 0.016 min⁻¹
